For seven molecules, MIC results are on record in ChEMBL document CHEMBL4049410, “Novel benzimidazolyl tetrahydroprotoberberines: Design, synthesis, antimicrobial evaluation and multi-targeting exploration” (2017).

Values after ≈ are worked out from the molar mass of the structure shown.

Assay [1] has as its system Staphylococcus aureus. Briefly: Antibacterial activity against methicillin-resistant Staphylococcus aureus N315 after 24 hrs by two-fold serial dilution assay. It counts as functional. The note with it: Staphylococcus aureus, N315, 24 h; read-out: MIC.
The subject of the next assay is Bacillus subtilis. Briefly: Antibacterial activity against Bacillus subtilis after 24 hrs by two-fold serial dilution assay. It is filed as functional. In short, it runs like this: (§1)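 Twofold serial broth dilution following NCCLS guidance, with Chloromycin, Norfloxacin and Fluconazole as positive controls. MIC in μM is the lowest concentration giving complete inhibition of visible bacterial or fungal growth.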

The subject of the next assay is Micrococcus luteus. Briefly: Antibacterial activity against Micrococcus luteus ATCC 4698 after 24 hrs by two-fold serial dilution assay. It counts as functional, NCTC 2665. In short, it runs like this: as §1
Assay [2] has as its system Staphylococcus aureus. Briefly: Antibacterial activity against Staphylococcus aureus ATCC 25923 after 24 hrs by two-fold serial dilution assay. It is filed as functional. In short, it runs like this: as §1
For assay [3], the system named is Escherichia coli. Briefly: Antibacterial activity against Escherichia coli JM109 after 24 hrs by two-fold serial dilution assay. It counts as functional. In short, it runs like this:
as §1

Assay [4] relates to Escherichia coli. Briefly: Antibacterial activity against Escherichia coli DH52 after 24 hrs by two-fold serial dilution assay. It is filed as functional. A digest of the protocol: as §1
For the next assay, the system named is Shigella dysenteriae. Briefly: Antibacterial activity against Shigella dysenteriae after 24 hrs by two-fold serial dilution assay. It is filed as functional.
In the next assay the test system is Pseudomonas aeruginosa. Briefly: Antibacterial activity against Pseudomonas aeruginosa after 24 hrs by two-fold serial dilution assay. It is filed as functional. A digest of the protocol:
as §1

The subject of another assay is Salmonella typhi. Briefly: Antibacterial activity against Bacillus typhi after 24 hrs by two-fold serial dilution assay. It counts as functional, Salmonella enterica subsp. enterica serovar Typhi. Conditions: Salmonella enterica, 24 h; read-out: MIC.
The test system of a further assay is Proteus vulgaris. Briefly: Antibacterial activity against Bacillus proteus ATCC 13315 after 24 hrs by two-fold serial dilution assay. It is filed as functional. A digest of the protocol:
as §1

The subject of the next assay is Pichia norvegensis. Briefly: Antifungal activity against Candida mycoderma after 24 hrs by two-fold serial dilution assay. It counts as functional. In short, it runs like this: as §1
Another assay deals with Cyberlindnera jadinii. Briefly: Antifungal activity against Candida utilis after 24 hrs by two-fold serial dilution assay. It counts as functional. In short, it runs like this: as §1
The next assay has as its system Saccharomyces cerevisiae. Briefly: Antifungal activity against Saccharomyces cerevisiae after 24 hrs by two-fold serial dilution assay. It counts as functional. A digest of the protocol: as §1
A further assay has as its system Aspergillus flavus. Briefly: Antifungal activity against Aspergillus flavus after 24 hrs by two-fold serial dilution assay. It is filed as functional. A digest of the protocol:
as §1

The next assay concerns Candida albicans. Briefly: Antifungal activity against Candida albicans ATCC 76615 after 24 hrs by two-fold serial dilution assay. It counts as functional. In short, it runs like this:
as §1

[5] abbreviates: Bacillus subtilis, 24 h, read-out: MIC.
Where [6] appears, read: Micrococcus luteus, NCTC 2665, 24 h, read-out: MIC.
Setting [7] is: Staphylococcus aureus, ATCC 25923, 24 h, read-out: MIC.
Setting [8] is: Escherichia coli, JM109, 24 h, read-out: MIC.
[9] abbreviates: Escherichia coli, DH52, 24 h, read-out: MIC.
Where [10] appears, read: Shigella dysenteriae, 24 h, read-out: MIC.
Where [11] appears, read: Pseudomonas aeruginosa, 24 h, read-out: MIC.
Where [12] appears, read: Proteus vulgaris, ATCC 13315, 24 h, read-out: MIC.
[13] abbreviates: Pichia norvegensis, 24 h, read-out: MIC.
[14] abbreviates: Williopsis jadinii, 24 h, read-out: MIC.
The mark [15] stands for this setting: Saccharomyces cerevisiae, 24 h, read-out: MIC.
Where [16] appears, read: Aspergillus flavus, 24 h, read-out: MIC.
The mark [17] stands for this setting: Candida albicans, ATCC 76615, 24 h, read-out: MIC.

For `COc1cc(C=O)c2c(c1O)CN1CCc3cc4c(cc3C1C2)OCO4` (stereo not given), the MIC in the assay with Staphylococcus aureus [1] amounted to 302 µM (≈ 107 µg/mL); with Bacillus subtilis (setting [5]), 483 µM (≈ 171 µg/mL); in the assay with Micrococcus luteus (setting [6]), 302 µM (≈ 107 µg/mL); in the assay with Staphylococcus aureus [2] (setting [7]) it was 724 µM (≈ 256 µg/mL); in the assay with Escherichia coli [3] (setting [8]), 242 µM (≈ 85.3 µg/mL); in the assay with Escherichia coli [4] (setting [9]) it was 242 µM (≈ 85.3 µg/mL). The MIC is 121 µM (≈ 42.7 µg/mL) with Shigella dysenteriae (setting [10]); 302 µM (≈ 107 µg/mL) in the assay with Pseudomonas aeruginosa (setting [11]); 302 µM (≈ 107 µg/mL) in the assay on Salmonella typhi; 483 µM (≈ 171 µg/mL) with Proteus vulgaris (setting [12]); 242 µM (≈ 85.3 µg/mL) in the assay on Pichia norvegensis (setting [13]); 302 µM (≈ 107 µg/mL) in the assay with Cyberlindnera jadinii (setting [14]). Besides, the minimal inhibitory concentration (MIC) with Saccharomyces cerevisiae (setting [15]) was 362 µM (≈ 128 µg/mL); in the assay with Aspergillus flavus (setting [16]) it was 151 µM (≈ 53.3 µg/mL); with Candida albicans (setting [17]), 151 µM (≈ 53.3 µg/mL).
Turning to `COc1ccc2cc3[n+](cc2c1OC)CCc1cc2c(cc1-3)OCO2` [BERBERINE], the MIC with Staphylococcus aureus [1] came out at 230 µM; in the assay on Bacillus subtilis (setting [5]), 1150 µM; with Micrococcus luteus (setting [6]), 1380 µM; in the assay with Staphylococcus aureus [2] (setting [7]), 1380 µM; in the assay with Escherichia coli [3] (setting [8]) it was 1380 µM; in the assay on Escherichia coli [4] (setting [9]), 1150 µM. Further, the MIC with Shigella dysenteriae (setting [10]) stood at 1150 µM; with Pseudomonas aeruginosa (setting [11]), 574 µM; in the assay on Salmonella typhi, 459 µM; in the assay with Proteus vulgaris (setting [12]), 688 µM; with Pichia norvegensis (setting [13]) it was 287 µM; in the assay with Cyberlindnera jadinii (setting [14]), 574 µM. For the same molecule, the MIC is 287 µM in the assay with Saccharomyces cerevisiae (setting [15]), 1150 µM in the assay on Aspergillus flavus (setting [16]) and 918 µM in the assay on Candida albicans (setting [17]).
On to `O=C(N[C@H](CO)[C@H](O)c1ccc([N+](=O)[O-])cc1)C(Cl)Cl` [CHLORAMPHENICOL], for which the MIC is 41.3 µM (≈ 13.3 µg/mL) in the assay with Staphylococcus aureus [1]; 82.5 µM (≈ 26.7 µg/mL) in the assay with Bacillus subtilis (setting [5]); 20.7 µM (≈ 6.69 µg/mL) in the assay with Micrococcus luteus (setting [6]); 41.3 µM (≈ 13.3 µg/mL) in the assay with Staphylococcus aureus [2] (setting [7]); 82.5 µM (≈ 26.7 µg/mL) with Escherichia coli [3] (setting [8]); 66 µM (≈ 21.3 µg/mL) with Escherichia coli [4] (setting [9]). In addition, the minimum inhibitory concentration (MIC) stood at 99 µM (≈ 32 µg/mL) in the assay with Shigella dysenteriae (setting [10]), 99 µM (≈ 32 µg/mL) in the assay on Pseudomonas aeruginosa (setting [11]), 82.5 µM (≈ 26.7 µg/mL) in the assay on Salmonella typhi and 99 µM (≈ 32 µg/mL) in the assay with Proteus vulgaris (setting [12]).
Regarding `CCCCCCCCn1c(-c2cc(OC)c(O)c3c2CC2c4cc5c(cc4CCN2C3)OCO5)nc2ccccc21` (stereo not given), the minimum inhibitory concentration (MIC) in the assay with Staphylococcus aureus [1] was 231 µM (≈ 128 µg/mL); in the assay with Bacillus subtilis (setting [5]), 57.8 µM (≈ 32 µg/mL); in the assay with Micrococcus luteus (setting [6]), 48.2 µM (≈ 26.7 µg/mL); with Staphylococcus aureus [2] (setting [7]), 14.4 µM (≈ 7.97 µg/mL); with Escherichia coli [3] (setting [8]), 116 µM (≈ 64 µg/mL); with Escherichia coli [4] (setting [9]), 24.1 µM (≈ 13.3 µg/mL). Also, the minimal inhibitory concentration (MIC) turned out to be 77.1 µM (≈ 42.7 µg/mL) in the assay with Shigella dysenteriae (setting [10]); 38.5 µM (≈ 21.3 µg/mL) in the assay on Pseudomonas aeruginosa (setting [11]); 24.1 µM (≈ 13.3 µg/mL) with Salmonella typhi; 9.6 µM (≈ 5.32 µg/mL) in the assay with Proteus vulgaris (setting [12]); 4.8 µM (≈ 2.66 µg/mL) in the assay on Pichia norvegensis (setting [13]); 24.1 µM (≈ 13.3 µg/mL) with Cyberlindnera jadinii (setting [14]). Also, the MIC was 96.3 µM (≈ 53.3 µg/mL) in the assay on Saccharomyces cerevisiae (setting [15]), 28.9 µM (≈ 16 µg/mL) with Aspergillus flavus (setting [16]) and 28.9 µM (≈ 16 µg/mL) in the assay with Candida albicans (setting [17]).
On to `COc1cc(-c2nc3ccccc3n2CCCCCCn2c3ccccc3c3ccccc32)c2c(c1O)CN1CCc3cc4c(cc3C1C2)OCO4` (stereo not given), for which the minimal inhibitory concentration (MIC) stood at 618 µM (≈ 427 µg/mL) in the assay on Staphylococcus aureus [1]; 741 µM (≈ 512 µg/mL) with Bacillus subtilis (setting [5]); 741.1 µM (≈ 512 µg/mL) in the assay with Micrococcus luteus; 618 µM (≈ 427 µg/mL) with Escherichia coli [3] (setting [8]); 617.6 µM (≈ 427 µg/mL) against Escherichia coli [4]; 741 µM (≈ 512 µg/mL) in the assay on Pseudomonas aeruginosa (setting [11]). Further, the MIC in the assay with Proteus vulgaris was found to be 617.6 µM (≈ 427 µg/mL); with Pichia norvegensis (setting [13]), 618 µM (≈ 427 µg/mL); in the assay with Cyberlindnera jadinii (setting [14]), 618 µM (≈ 427 µg/mL); with Saccharomyces cerevisiae (setting [15]), 741 µM (≈ 512 µg/mL); in the assay on Aspergillus flavus, 617.6 µM (≈ 427 µg/mL); with Candida albicans (setting [17]), 247 µM (≈ 171 µg/mL).
For `CCn1cc(C(=O)O)c(=O)c2cc(F)c(N3CCNCC3)cc21` [NORFLOXACIN], the minimum inhibitory concentration (MIC) with Staphylococcus aureus [1] stood at 25.1 µM (≈ 8.02 µg/mL); in the assay with Bacillus subtilis (setting [5]) it was 3.1 µM (≈ 0.99 µg/mL); with Micrococcus luteus (setting [6]) it was 4.2 µM (≈ 1.34 µg/mL); with Staphylococcus aureus [2] (setting [7]), 1.1 µM (≈ 0.351 µg/mL); with Escherichia coli [3] (setting [8]), 50.1 µM (≈ 16 µg/mL); in the assay with Escherichia coli [4] (setting [9]), 50.1 µM (≈ 16 µg/mL). For the same molecule, the MIC is 5.3 µM (≈ 1.69 µg/mL) with Shigella dysenteriae (setting [10]), 41.8 µM (≈ 13.3 µg/mL) in the assay on Pseudomonas aeruginosa (setting [11]), 10.4 µM (≈ 3.32 µg/mL) in the assay with Salmonella typhi and 12.5 µM (≈ 3.99 µg/mL) in the assay on Proteus vulgaris (setting [12]).
For the molecule `COc1cc(-c2nc3ccccc3n2Cc2ccc(F)cc2)c2c(c1O)CN1CCc3cc4c(cc3C1C2)OCO4.Cl` (stereo not given), the MIC with Bacillus subtilis was 182 µM; against Micrococcus luteus it was 182 µM; against Staphylococcus aureus [2], 109.2 µM; against Escherichia coli [3], 182 µM; against Escherichia coli [4], 182 µM; against Shigella dysenteriae, 145.6 µM. For the same molecule, the minimum inhibitory concentration (MIC) in the assay on Pseudomonas aeruginosa came out at 182 µM; in the assay with Proteus vulgaris, 182 µM; in the assay on Pichia norvegensis, 218.4 µM; in the assay on Cyberlindnera jadinii, 182 µM; in the assay on Saccharomyces cerevisiae it was 36.4 µM; against Aspergillus flavus, 182 µM. This molecule also yielded a minimum inhibitory concentration (MIC) in the assay with Candida albicans of 182 µM.
